{
  "source": "ChEMBL document CHEMBL1132994",
  "about": "“Synthesis and anticonvulsant and neurotoxic properties of substituted N-phenyl derivatives of the phthalimide pharmacophore” (J Med Chem, 2000)",
  "key": {"[1]": {"test_system": "Mus musculus", "assay": "Anticonvulsant activity in mice through seizures induced by maximal electroshock (MES) tests after ip administration at a concentration of 300 mg/kg after 4 hours; Inactive", "format": "functional, organism-based", "set-up": "dose 300 mg/kg"}, "[2]": {"test_system": "Rattus norvegicus", "assay": "Effective dose required to assure anticonvulsant protection in 50% of rats dosed orally by scPTZ test.", "format": "functional", "settings": "po", "outline": "(§1)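 Rats dosed orally; ED50 is the dose giving anticonvulsant protection in 50% of animals in the MES or scPtz test. TD50 is the minimal neurotoxic dose in 50% of animals. Time to peak effect was also determined.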"}, "[3]": {"test_system": "Rattus norvegicus", "assay": "Anticonvulsant activity was measured in rats through seizures induced by maximal electroshock (MES) tests by oral administration of drug after 15 minutes.", "format": "functional", "outline": "(§2)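 Rats given a single oral dose of 30 or 50 mg/kg, depending on compound; MES protection scored at 15, 30, 60, 120 and 240 min. Activity graded by fraction of animals protected (0-25%, 25-50%, 50-75%, 75-100%); neurotoxicity monitored at the same time points.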"}, "[4]": {"test_system": "Mus musculus", "assay": "Neurotoxicity determined by rotarod test after intraperitoneal administration at a concentration of 300 mg/kg after 4 hours; Inactive", "format": "functional, organism-based", "set-up": "dose 300 mg/kg"}, "[5]": {"species_on_record": "Mus musculus", "assay": "Current response was measured on 1 uM GABA at 10 uM concentration on 5 isolated mouse cortical neurons.", "format": "functional"}, "[6]": {"species_on_record": "Mus musculus", "assay": "Current response was measured on 100 uM kainate at 100 uM concentration on 7 isolated mouse cortical neurons.", "format": "functional", "outline": "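Cultured mouse fetal cortical neurons, whole-cell clamped at -60 mV and 23 °C. Bath had 1 µM glycine, 10 µM picrotoxin, strychnine and tetrodotoxin. Currents evoked by 100 µM kainate pulses with and without 100 µM compound via rapid perfusion; expressed as % of control, mean ± SEM, Student's t-test.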"}, "[7]": {"test_system": "Mus musculus", "assay": "Anticonvulsant activity in mice through seizures induced by sc pentylenetetrazole (intraperitoneal administration at a concentration of 300 mg/kg after 30 min; active", "format": "functional, organism-based", "set-up": "dose 300 mg/kg"}, "[8]": {"test_system": "Mus musculus", "assay": "Anticonvulsant activity in mice through seizures induced by maximal electroshock (MES) tests after ip administration at a concentration of 100 mg/kg after 30 min; active", "format": "functional, organism-based", "set-up": "dose 100 mg/kg"}, "[9]": {"test_system": "Mus musculus", "assay": "Anticonvulsant activity in mice through seizures induced by subcutaneous pentylenetetrazole (scPTZ) tests after ip administration at a concentration of 300 mg/kg after 4 hours; active", "format": "functional, organism-based", "set-up": "dose 300 mg/kg"}, "[10]": {"species_on_record": "Mus musculus", "assay": "Current response was measured from -90 mV depolarizing voltage steps at 100 uM concentration on 5 N1E-115 neuroblastoma cells.", "format": "functional", "outline": "(§3)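 Differentiated N1E-115 cells (3-5 days in 2.5% FCS, 2% DMSO), whole-cell clamped at -70 mV at room temperature. Bath had Cd2+ and TEA to block Ca2+ and K+ channels. Na+ currents evoked by steps from -80 to +60 mV after 90 ms prepulses to -90 or -60 mV, measured 1-2 min into compound exposure; reported as % of control.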"}, "[11]": {"assay": "dose eliciting minimal neurological toxicity in 50% of animals.", "format": "organism-based", "settings": "rat, in vivo"}, "[12]": {"test_system": "Rattus norvegicus", "assay": "Anticonvulsant activity was measured in rats through seizures induced by maximal electroshock (MES) tests by oral administration of drug after 30 minutes.", "format": "functional", "outline": "as §2"}, "[13]": {"test_system": "Rattus norvegicus", "assay": "Anticonvulsant activity was measured in rats through seizures induced by maximal electroshock (MES) tests by oral administration of drug after 4 hours.", "format": "functional", "outline": "as §2"}, "[14]": {"species_on_record": "Mus musculus", "assay": "Current response was measured from -60 mV depolarizing voltage steps at 100 uM concentration on 3 N1E-115 neuroblastoma cells.", "format": "functional", "outline": "as §3"}, "[15]": {"test_system": "Rattus norvegicus", "assay": "Anticonvulsant activity was measured in rats through seizures induced by maximal electroshock (MES) tests by oral administration of drug after 1 hour.", "format": "functional", "outline": "as §2"}, "[16]": {"species_on_record": "Mus musculus", "assay": "Current response was measured on 1 uM GABA at 30 uM concentration on 6 isolated mouse cortical neurons.", "format": "functional"}, "[17]": {"test_system": "Rattus norvegicus", "assay": "(§4) Toxicity screening in rats dosed orally with the compound; No toxicity", "format": "organism-based", "settings": "in vivo, po"}, "[18]": {"test_system": "Rattus norvegicus", "assay": "Anticonvulsant activity was measured in rats through seizures induced by maximal electroshock (MES) tests by oral administration of drug after 2 hours.", "format": "functional", "outline": "as §2"}, "[19]": {"species_on_record": "Mus musculus", "assay": "Current response was measured on 1 uM GABA at 100 uM concentration on 10 isolated mouse cortical neurons.", "format": "functional"}, "[20]": {"test_system": "Mus musculus", "assay": "Neurotoxicity by rotarod test after intraperitoneal administration at a concentration of 300 mg/kg after 30 minutes; Inactive", "format": "functional, organism-based", "set-up": "dose 300 mg/kg"}, "[21]": {"test_system": "Rattus norvegicus", "assay": "Effective dose required to assure anticonvulsant protection in 50% of rats dosed orally by MES test.", "format": "functional", "settings": "po", "outline": "as §1"}, "[22]": {"test_system": "Rattus norvegicus", "assay": "as §4", "format": "functional, organism-based", "outline": "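Rats given a single oral dose of 30 or 50 mg/kg, depending on compound. Minimal neurotoxicity was scored at 15, 30, 60, 120 and 240 min after dosing, alongside the MES test. Scores are graded by the percentage of animals affected.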"}, "[23]": {"test_system": "Mus musculus", "assay": "Anticonvulsant activity in mice through seizures induced by subcutaneous pentylenetetrazole (scPTZ) tests after ip administration at a concentration of 300 mg/kg after 30 min; Active", "format": "functional, organism-based", "set-up": "dose 300 mg/kg"}, "[24]": {"test_system": "Mus musculus", "assay": "Anticonvulsant activity in mice through seizures induced by maximal electroshock (MES) tests after ip administration at a concentration of 300 mg/kg after 4 hours; Active", "format": "functional, organism-based", "set-up": "dose 300 mg/kg"}, "[25]": {"test_system": "Rattus norvegicus", "assay": "Anticonvulsant activity was measured in rats through seizures induced by maximal electroshock (MES) tests by oral administration of drug at a concentration of 30 mg/kg after 15 minutes.", "format": "functional", "outline": "as §2"}, "[26]": {"test_system": "Rattus norvegicus", "assay": "Anticonvulsant activity in rats through seizures induced by maximal electroshock (MES) tests after oral administration at a concentration of 30 mg/kg after 1 hour.", "format": "functional", "outline": "as §2"}, "[27]": {"test_system": "Rattus norvegicus", "assay": "Anticonvulsant activity was measured in rats through seizures induced by maximal electroshock (MES) tests by oral administration of drug at a concentration of 30 mg/kg after 30 minutes.", "format": "functional", "outline": "as §2"}, "[28]": {"test_system": "Mus musculus", "assay": "Anticonvulsant activity in mice through seizures induced by sc pentylenetetrazole (intraperitoneal administration at a concentration of 300 mg/kg after 4 hours; Inactive", "format": "functional, organism-based", "set-up": "dose 300 mg/kg"}, "[29]": {"test_system": "Mus musculus", "assay": "Anticonvulsant activity in mice through seizures induced by maximal electroshock (MES) tests after ip administration at a concentration of 100 mg/kg after 30 min; Active", "format": "functional, organism-based", "set-up": "dose 100 mg/kg"}, "[30]": {"test_system": "Mus musculus", "assay": "Neurotoxicity by rotarod test after intraperitoneal administration at a concentration of 300 mg/kg after 30 minutes; Active", "format": "functional, organism-based", "set-up": "dose 300 mg/kg"}, "[31]": {"test_system": "Rattus norvegicus", "assay": "Anticonvulsant activity was measured in rats through seizures induced by maximal electroshock (MES) tests by oral administration of drug at a concentration of 30 mg/kg after 2 hours.", "format": "functional", "outline": "as §2"}, "[32]": {"test_system": "Mus musculus", "assay": "Neurotoxicity by rotarod test after intraperitoneal administration at a concentration of 300 mg/kg after 4 hours; Active", "format": "functional, organism-based", "set-up": "dose 300 mg/kg"}},
  "note": "“And” between values parts separate entries of the source, which are not always exact repeats. Identical values can stand only once. The source made the active and inactive calls. The rule behind the calls is not given here.",
  "data": [
    {"smiles": "Nc1ccc(N2C(=O)c3ccccc3C2=O)c(Cl)c1", "values": [
      {"measurement": "Activity", "setting": "[1]", "value": "inactive"},
      {"measurement": "ED50", "setting": "[2]", "value": "> 250", "unit": "mg/kg"},
      {"measurement": "Activity in animals", "setting": "[3]", "value": 75, "unit": "%"},
      {"measurement": "Activity", "setting": "[4]", "value": "inactive"},
      {"measurement": "Response", "setting": "[5]", "value": "174% and 99%"},
      {"measurement": "Response", "setting": "[6]", "value": 74, "unit": "%"},
      {"measurement": "Activity", "setting": "[7]", "value": "Active"},
      {"measurement": "Activity", "setting": "[8]", "value": "Active"},
      {"measurement": "Activity", "setting": "[9]", "value": "Active"},
      {"measurement": "Response", "setting": "[10]", "value": 62, "unit": "%"},
      {"measurement": "TD50", "setting": "[11]", "value": "> 500", "unit": "mg/kg"},
      {"measurement": "Activity in animals", "setting": "[12]", "value": 100, "unit": "%"},
      {"measurement": "Activity in animals", "setting": "[13]", "value": 100, "unit": "%"},
      {"measurement": "Response", "setting": "[14]", "value": 49, "unit": "%"},
      {"measurement": "Activity in animals", "setting": "[15]", "value": 100, "unit": "%"},
      {"measurement": "Response", "setting": "[16]", "value": 142, "unit": "%"},
      {"measurement": "Toxicity", "setting": "[17]", "value": "No toxicity"},
      {"measurement": "Activity in animals", "setting": "[18]", "value": 100, "unit": "%"},
      {"measurement": "Response", "setting": "[19]", "value": 118, "unit": "%"},
      {"measurement": "Activity", "setting": "[20]", "value": "inactive"},
      {"measurement": "ED50", "setting": "[21]", "value": 5.7, "unit": "mg/kg"}
    ]},
    {"smiles": "Nc1cccc(N2C(=O)c3ccccc3C2=O)c1", "values": [
      {"measurement": "Toxicity", "setting": "[22]", "value": "Not toxic"},
      {"measurement": "Activity", "setting": "[23]", "value": "Active"},
      {"measurement": "Activity", "setting": "[24]", "value": "Active"},
      {"measurement": "Activity in animals", "setting": "[25]", "value": 50, "unit": "%"},
      {"measurement": "Activity in animals", "setting": "[26]", "value": 75, "unit": "%"},
      {"measurement": "Activity in animals", "setting": "[27]", "value": 100, "unit": "%"},
      {"measurement": "Activity in animals", "setting": "[13]", "value": 100, "unit": "%"},
      {"measurement": "Activity", "setting": "[28]", "value": "inactive"},
      {"measurement": "Activity", "setting": "[29]", "value": "Active"},
      {"measurement": "Activity", "setting": "[30]", "value": "Active"},
      {"measurement": "Activity in animals", "setting": "[31]", "value": 75, "unit": "%"},
      {"measurement": "Activity", "setting": "[32]", "value": "Active"}
    ]}
  ]
}
